Source: paper PMC4512242 (Nature chemical biology, 2015)
Substitutions are numbered along the chain they refer to. Names may count otherwise. Ends that are not written are not given here.

T1: LynD Y67D (Lyngbya sp. PCC 8106, Y67D)
T1 chain: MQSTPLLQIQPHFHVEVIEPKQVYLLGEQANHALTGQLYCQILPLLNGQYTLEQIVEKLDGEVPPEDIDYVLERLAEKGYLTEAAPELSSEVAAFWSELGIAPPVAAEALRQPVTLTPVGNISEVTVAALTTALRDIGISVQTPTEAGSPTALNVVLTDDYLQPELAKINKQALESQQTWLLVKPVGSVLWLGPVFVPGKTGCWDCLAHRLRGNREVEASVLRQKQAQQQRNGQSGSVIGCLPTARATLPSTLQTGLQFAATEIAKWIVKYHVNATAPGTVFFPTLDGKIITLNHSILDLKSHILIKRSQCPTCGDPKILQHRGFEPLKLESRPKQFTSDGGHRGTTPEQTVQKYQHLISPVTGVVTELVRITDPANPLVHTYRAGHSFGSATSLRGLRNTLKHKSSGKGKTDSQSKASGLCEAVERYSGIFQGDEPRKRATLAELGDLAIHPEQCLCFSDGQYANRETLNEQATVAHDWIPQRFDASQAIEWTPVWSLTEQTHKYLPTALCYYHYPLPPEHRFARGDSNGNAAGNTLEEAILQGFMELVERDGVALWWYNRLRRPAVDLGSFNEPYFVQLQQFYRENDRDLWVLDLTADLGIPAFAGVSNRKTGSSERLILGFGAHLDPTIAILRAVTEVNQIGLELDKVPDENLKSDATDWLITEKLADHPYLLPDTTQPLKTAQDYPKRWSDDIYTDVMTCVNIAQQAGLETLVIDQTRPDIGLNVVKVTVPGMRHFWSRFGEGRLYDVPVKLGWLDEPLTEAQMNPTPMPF

T2: LynD R399E (Lyngbya sp. PCC 8106, R399E)
T2 chain: T1 chain with D67Y, R399E

B1: LynD heterocyclase (cyclodehydratase), full length (enzyme, Lyngbya sp. PCC 8106)
chain: T1 chain with D67Y
B2: LynD fusion protein (PatE leader residues 21-38 and an eleven residue linker on the N-terminus of LynD) (enzyme)
chain: QLSSQLAELSEEALGDAGAGAGAGAGAGAMQSTPLLQIQPHFHVEVIEPKQVYLLGEQANHALTGQLYCQILPLLNGQYTLEQIVEKLDGEVPPEYIDYVLERLAEKGYLTEAAPELSSEVAAFWSELGIAPPVAAEALRQPVTLTPVGNISEVTVAALTTALRDIGISVQTPTEAGSPTALNVVLTDDYLQPELAKINKQALESQQTWLLVKPVGSVLWLGPVFVPGKTGCWDCLAHRLRGNREVEASVLRQKQAQQQRNGQSGSVIGCLPTARATLPSTLQTGLQFAATEIAKWIVKYHVNATAPGTVFFPTLDGKIITLNHSILDLKSHILIKRSQCPTCGDPKILQHRGFEPLKLESRPKQFTSDGGHRGTTPEQTVQKYQHLISPVTGVVTELVRITDPANPLVHTYRAGHSFGSATSLRGLRNTLKHKSSGKGKTDSQSKASGLCEAVERYSGIFQGDEPRKRATLAELGDLAIHPEQCLCFSDGQYANRETLNEQATVAHDWIPQRFDASQAIEWTPVWSLTEQTHKYLPTALCYYHYPLPPEHRFARGDSNGNAAGNTLEEAILQGFMELVERDGVALWWYNRLRRPAVDLGSFNEPYFVQLQQFYRENDRDLWVLDLTADLGIPAFAGVSNRKTGSSERLILGFGAHLDPTIAILRAVTEVNQIGLELDKVPDENLKSDATDWLITEKLADHPYLLPDTTQPLKTAQDYPKRWSDDIYTDVMTCVNIAQQAGLETLVIDQTRPDIGLNVVKVTVPGMRHFWSRFGEGRLYDVPVKLGWLDEPLTEAQMNPTPMPF
B3: PatE′ (modified PatE precursor peptide with full leader and a single core peptide ITACITFC) (peptide)
chain: MDKKNILPQQGQPVIRLTAGQLSSQLAELSEEALGDAGLEASKITACITFCAYDGELE
B4: PatE′ E32R (peptide)
chain: B3 chain with E32R
B5: PatE′ L26R (peptide)
chain: B3 chain with L26R
B6: PatE′ C51A (peptide)
chain: B3 chain with C51A

How the values were obtained:
[1] = test system: LynD Fusion; experiment: Heterocyclization reaction with LynD fusion, MS; format: biochemical, Lyngbya sp. PCC 8106
Method in brief: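 Enzyme is LynD carrying PatE leader residues 21-38 plus an 11-residue linker at its N-terminus, expressed in E. coli BL21 (DE3) with the His6-tag removed by TEV. Product is read by ESI/MALDI MS or LC-MS […].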

[2] = test system: TruD; experiment: Heterocyclization reaction with TruD, LCMS; format: biochemical; settings: ITACITFCAYDG core peptide, no leader, 16 h
[3] = test system: LynD; experiment: Heterocyclization reaction with LynD, MS; format: biochemical, Lyngbya sp. PCC 8106; settings: LynD wild type; 100 μM PatE′ or variant, 5 μM enzyme, 150 mM NaCl, 10 mM HEPES pH 7.4, 1 mM TCEP, 5 mM ATP, 5 mM MgCl2, 16 h, 37 °C; ESI or MALDI MS
Method in brief: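 Codon-optimized full-length LynD, with a TEV-cleaved His6-tag, is purified from E. coli BL21 (DE3) by Ni, monoQ and size-exclusion steps. PatE′ (C-terminal His6) comes from inclusion bodies, purified in 8 M urea, then DTT-treated and gel-filtered. 100 μM substrate is reacted with 5 μM enzyme and 5 mM ATP/MgCl2 in HEPES pH 7.4 for 16 h at 37 °C. Heterocycle number is read by ESI or MALDI MS.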

[4] = molecular target: the molecule itself; experiment: SEC
[5] = molecular target: T1, LynD Y67D; experiment: ITC
[6] = molecular target: B1; experiment: ITC
[7] = molecular target: T2, LynD R399E; experiment: ITC
[8] = molecular target: B1; experiment: crystal structure

## ITACITFCAYDG
[1]; LynDfusion, ITACITFCAYDG core peptide, no leader, 2 h, LCMS
  heterocycles formed in leaderless test peptide: predominantly 2 heterocycles after just 2 h
[2]
  heterocycles formed in leaderless test peptide: only 1 heterocycle is formed

## MDKKNILPQQGQPVIRLTAGQLSSQLAELSEEALGDAGLEASKITACITFCAYDGELEHHH HHH [PatE′]
[1]; LynD Fusion, 100 μM PatE′, 5 μM enzyme, pH 7.4, 5 mM ATP, 5 mM MgCl2, 16 h, 37 °C, ESI or MALDI MS
  No. of heterocycles: 2
[3]
  No. of heterocycles: 2

## PatE′ E32R (MDKKNILPQQGQPVIRLTAGQLSSQLAELSERALGDAGLEASKITACITFCAYDGELE; not fully specified (C-terminus); cysteine pairing not given here)
[3]
  No. of heterocycles: 2

## PatE′ L26R (MDKKNILPQQGQPVIRLTAGQLSSQRAELSEEALGDAGLEASKITACITFCAYDGELE; not fully specified (C-terminus); cysteine pairing not given here)
[3]
  No. of heterocycles: 2

## B1
[4]
  stoichiometry N: 2

## B2
[4]
  stoichiometry N: 2

## B3
[5]
  Kd: 12.9 µM
[6]
  Kd: 1.49 µM
[7]
  Kd: 10.7 µM

## B4
[6]
  Kd: 18.4 µM
[7]
  Kd: 8.55 µM

## B5
[5]
  Kd: 15.2 µM

## B6
[8]
  binding result: binds
